Our source for the inhibition, inhibition in vivo and Activity values is ChEMBL document CHEMBL1914430, “Synthesis of some new 1,3,5-trisubstituted pyrazolines bearing benzene sulfonamide as anticancer and anti-inflammatory agents” (Bioorg Med Chem Lett, 2011).

Activity calls are given as the source filed them. The calls are words filed in the database; no cut-off is given here.

Data set [1] concerns the target Prostaglandin G/H synthase 2 (Bos taurus) (UniProt O62698). The data set is described as follows: Inhibition of bovine COX2 assessed as PGE2 production preincubated for 10 mins by ELISA. Put shortly:
(§1)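 In vitro inhibition of bovine COX-1 and COX-2 measured with a COX inhibitor screening kit, following the Gierse et al. method.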
In general terms: An ELISA detects its analyte on a solid surface through an enzyme-linked reagent.

For data set [2], the system named is Rattus norvegicus. The data set is described as follows: Antiinflammatory activity in Wistar rat assessed as inhibition of carrageenan-induced hind paw edema at 20 mg/kg, po administered 30 mins before carrageenan challenge measured after 3 hrs by plethysmometer. In kind it is functional. In short, it runs like this:
(§2)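 Wistar rats of either sex, 150–175 g, fasted 16 h, n = 6 per group. Compound given orally at 20 mg/kg as a suspension in 1% CMC in water (10 mL/kg); controls got vehicle only. After 30 min, 0.1 mL of 1% carrageenan in saline was injected subplantar into the left hind paw. Paw volume was measured by plethysmometer at 0, 3 and 5 h. Inhibition = (1 − Vt/Vc) × 100, reported as mean ± SEM.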
In general terms: Carrageenan injected into the paw causes an acute inflammation.

In data set [3] the test system is Rattus norvegicus. The data set is described as follows: Toxicity in Wistar rat assessed as appearance of ulcerogenic lesions in stomach at 60 mg/kg, po. In kind it is organism-based. Also noted: dose 60 mg/kg, route oral. The note with it: in vivo. In short, it runs like this: (§3)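 Wistar rats, 160–220 g, fasted 24 h, six per group. Compound given orally at 60 mg/kg as a suspension in 1% w/v CMC (10 mL/kg); controls got vehicle only. Animals were killed under ether anaesthesia 6 h after treatment, and stomachs were opened along the greater curvature and examined for lesions and bleeding.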

Data set [4] has as its target Prostaglandin G/H synthase 1 (Bos taurus) (UniProt O62664). As to the kind of experiment: Inhibition of bovine COX1 assessed as PGE2 production preincubated for 10 mins by ELISA. In short, it runs like this:
as §1

The subject of data set [5] is Rattus norvegicus. The data set is described as follows: Antiinflammatory activity in Wistar rat assessed as inhibition of carrageenan-induced hind paw edema at 20 mg/kg, po administered 30 mins before carrageenan challenge measured after 5 hrs by plethysmometer. Format: functional. In short, it runs like this:
as §2

The subject of data set [6] is Rattus norvegicus. The data set is described as follows: Toxicity in Wistar rat assessed as appearance of ulcerogenic bleeding in stomach at 60 mg/kg, po. In kind it is organism-based. The note with it: in vivo. More on the design: dose 60 mg/kg, route oral. In short, it runs like this:
as §3

Chain of Prostaglandin G/H synthase 1 (Bos taurus) (O62664 whole entry): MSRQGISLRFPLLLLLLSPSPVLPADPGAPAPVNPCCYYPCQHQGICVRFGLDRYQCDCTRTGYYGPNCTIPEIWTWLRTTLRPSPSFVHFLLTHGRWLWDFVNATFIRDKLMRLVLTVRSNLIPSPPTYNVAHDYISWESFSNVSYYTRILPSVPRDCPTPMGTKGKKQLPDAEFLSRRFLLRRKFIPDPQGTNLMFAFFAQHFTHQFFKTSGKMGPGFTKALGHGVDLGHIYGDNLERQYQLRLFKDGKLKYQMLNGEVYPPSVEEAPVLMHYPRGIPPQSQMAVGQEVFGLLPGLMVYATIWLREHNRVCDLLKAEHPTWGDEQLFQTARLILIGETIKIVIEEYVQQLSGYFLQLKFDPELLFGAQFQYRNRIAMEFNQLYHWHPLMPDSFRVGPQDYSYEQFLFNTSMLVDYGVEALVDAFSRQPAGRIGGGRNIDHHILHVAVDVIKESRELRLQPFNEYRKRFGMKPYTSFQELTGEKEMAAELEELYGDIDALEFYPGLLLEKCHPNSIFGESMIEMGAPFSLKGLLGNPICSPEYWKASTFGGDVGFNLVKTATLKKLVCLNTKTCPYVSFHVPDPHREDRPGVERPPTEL
Chain of Prostaglandin G/H synthase 2 (Bos taurus) (O62698 whole entry): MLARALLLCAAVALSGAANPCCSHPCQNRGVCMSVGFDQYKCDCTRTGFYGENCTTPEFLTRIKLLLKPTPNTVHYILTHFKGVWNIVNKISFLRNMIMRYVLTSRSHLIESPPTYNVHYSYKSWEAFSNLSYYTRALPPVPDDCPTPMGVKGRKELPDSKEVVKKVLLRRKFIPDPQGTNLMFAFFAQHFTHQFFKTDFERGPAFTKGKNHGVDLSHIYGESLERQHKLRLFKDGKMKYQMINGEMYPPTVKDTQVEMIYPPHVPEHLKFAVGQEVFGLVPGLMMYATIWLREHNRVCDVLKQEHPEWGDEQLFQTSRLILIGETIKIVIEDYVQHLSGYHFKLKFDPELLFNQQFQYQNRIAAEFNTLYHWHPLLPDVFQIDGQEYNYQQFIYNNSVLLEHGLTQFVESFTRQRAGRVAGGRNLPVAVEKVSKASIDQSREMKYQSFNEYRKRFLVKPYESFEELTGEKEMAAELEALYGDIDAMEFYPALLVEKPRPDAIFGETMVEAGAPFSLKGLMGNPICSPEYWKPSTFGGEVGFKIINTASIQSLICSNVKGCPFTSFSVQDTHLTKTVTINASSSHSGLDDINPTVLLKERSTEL

Turning to `COc1cc(C)c(Cl)cc1C1=NN(c2ccc(S(N)(=O)=O)cc2)C(c2ccc(N(C)C)cc2)C1` (centres undefined), the inhibition entry in data set [1] was “Active”. Besides, the inhibition in vivo (as a rule, the percentage by which the read-out fell short of the control) at 20 mg/kg with Rattus norvegicus [2] was determined as 78.9%; in the data set on Rattus norvegicus [5] it was 95.2%. For the same molecule, the Activity result in the data set on Rattus norvegicus [3] and in the data set with Rattus norvegicus [6] was “Non-toxic” throughout. For the same molecule, the inhibition entry in data set [4] is “inactive”.

In the case of `COc1cc(C)c(Cl)cc1C1=NN(c2ccc(S(N)(=O)=O)cc2)C(c2ccccc2)C1` (centres undefined), the inhibition in vivo at 20 mg/kg with Rattus norvegicus [2] was determined as 55.3%; in the data set on Rattus norvegicus [5] it was 59.5%.

With `Cc1cc(O)c(C2=NN(c3ccc(S(N)(=O)=O)cc3)C(c3ccc(Cl)cc3)C2)cc1Cl` (centres undefined), the inhibition in vivo at 20 mg/kg with Rattus norvegicus [2] came out at 65.8%; with Rattus norvegicus [5], 71.4%.

As for `Cc1ccc(-c2cc(C(F)(F)F)nn2-c2ccc(S(N)(=O)=O)cc2)cc1` [CELECOXIB], the inhibition in vivo at 20 mg/kg amounted to 82.6% with Rattus norvegicus [2] and 85.7% in the data set with Rattus norvegicus [5].

On to `Cc1cc(O)c(C2=NN(c3ccc(S(N)(=O)=O)cc3)C(c3ccccc3)C2)cc1Cl` (centres undefined), for which the figures for the inhibition in vivo at 20 mg/kg with Rattus norvegicus [2] and in the data set on Rattus norvegicus [5] were 47.4% and 60.3%, respectively.
